High-throughput results: PubChem, The Scripps Research Institute Molecular Screening Center
This is a sample that favours compounds with a hit; in the whole collection about 1.6% have one here.
TDP2 inh – blocks human TDP2 phosphodiesterase activity; recombinant TDP2, T5PNP hydrolysis, p-nitrophenol absorbance 415 nm; inhibition, % at 12.8 µM; 370,000 tested, 0.34% active; AID 720702;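 active = inhibition above the mean of all tested compounds plus 3 SD, set per campaign, cut at about 25% in these data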;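 also: 0% = DMSO with enzyme and 100% = buffer with substrate but no TDP2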
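Incubation: 2 h at 37 °C; Test system: recombinant human TDP2; Quantity: enzyme 120 nM; Read-out basis: percent inhibition; Medium: 50 mM Tris-HCl pH 7.5 with Mg2+, KCl, DTT, BSA; Repeats: single replicate; Compound: 12.8 µM single point, 1% DMSO; Signal: epi absorbance; Reagent: 5 mM T5PNP chromogenic substrate; Benchmarks: no-enzyme high, DMSO-plus-enzyme low.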
MBD2 DNA inh – blocks human MBD2 binding to methylated DNA; TR-FRET, MBD2 binding to methylated oligonucleotide; Q9UBB5; inhibition, % at 4.4 µM; 370,000 tested, 0.31% active; in the data active = inhibition above about 13%
Target sequence (Q9UBB5 whole entry, looked up): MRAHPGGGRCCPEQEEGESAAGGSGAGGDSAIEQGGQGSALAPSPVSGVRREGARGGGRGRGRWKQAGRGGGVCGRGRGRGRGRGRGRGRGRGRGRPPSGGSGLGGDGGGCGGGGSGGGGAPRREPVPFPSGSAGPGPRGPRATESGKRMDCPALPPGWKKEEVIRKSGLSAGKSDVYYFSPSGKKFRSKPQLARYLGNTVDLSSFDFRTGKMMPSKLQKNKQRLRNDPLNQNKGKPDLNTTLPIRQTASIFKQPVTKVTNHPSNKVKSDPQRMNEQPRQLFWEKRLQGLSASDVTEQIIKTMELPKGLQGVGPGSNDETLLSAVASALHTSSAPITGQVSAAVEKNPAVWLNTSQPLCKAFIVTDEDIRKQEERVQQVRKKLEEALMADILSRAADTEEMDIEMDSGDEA
LEDGF integ inh – blocks HIV-1 LEDGF/p75-dependent DNA integration; inhibition, % at 3.7 µM; TR-FRET IN-LEDGF/p75 DNA integration, Eu/Cy5; 370,000 tested, 0.64% active;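 active = inhibition above the screen-wide mean plus 3 SD, cut at about 13% in these data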;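 also: signal is the Cy5 over europium emission ratio at 671 and 618 nm; 0% = plate median of compound wells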
UHRF1 MBD2 ctr – human UHRF1 methylated DNA binding inhibitors. UHRF1 binding to methylated oligo, TR-FRET. inhibition, % at 4.4 µM. 370,000 tested, 0.75% active; in the data active = inhibition above about 21%;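 also: UHRF1 SRA domain binding a hemimethylated CpG hairpin DNA probe; 0% = median of test compound wells and 100% = reference inhibitor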
IN multimer act – HIV-1 integrase multimerization activation, counter-screen. shares compounds with LEDGF integ inh. TR-FRET HIV-1 integrase multimerization, biochemical. activation, % at 7.7 µM. 2,000 tested, 17% active; in the data active = activation above about 8.9%
TRFRET interf – counter-screen for LEDGF/p75 integration inhibitors: TR-FRET optical interference; TR-FRET optical interference counterscreen, HIV-1 IN multimerization; shares compounds with LEDGF integ inh; 2,000 tested, under 10 active; inhibition, % at 7.7 µM; AID 1053135;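 active = inhibition above the mean over all tested compounds plus 3 SD, which no compound reached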;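 also: 0% = integrase with antibodies and DMSO and 100% = antibodies without integrase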
LEDGF integ conf – confirmation of HIV-1 LEDGF/p75-dependent integration inhibitors. shares compounds with LEDGF integ inh. TR-FRET LEDGF/p75-dependent HIV-1 integration, biochemical. inhibition, % at 3.7 µM. 2,000 tested, 36% active; in the data active = inhibition above about 14%
* hit, by the source's call; / = not tested or not shown.

SMILES	TDP2 inh	MBD2 DNA inh	LEDGF integ inh	UHRF1 MBD2 ctr	IN multimer act	TRFRET interf	LEDGF integ conf
CCN1C(=O)C(=C/C=C/c2ccco2)C(=O)N(CC)C1=S	-4.3	6.3	38.9*	30.4*	1.6	-8.3	50.9*
CN1CCC(O)(c2ccccc2)C2CCCC21 (stereo not given)	9.0	-0.3	37.1*	7.6	-2.8	14.3	2.2
CCN(CC)P(c1n(C)cc[n+]1C)N(CC)CC	8.7	0.9	-4.2	-0.4	/	/	/
Clc1cccc(CNCCc2ccc3c(c2)OCO3)c1	10.5	1.9	14.5*	0.5	0.0	-0.2	-1.6
COc1ccc(CN2Cc3cc(-c4ccc(OC)cc4)ccc3-n3nncc3C2)cc1	-3.4	2.8	16.6*	0.6	1.1	-4.0	-3.0
O=C(CN1CCOCC1)c1ccc(Br)cc1	10.9	-6.0	5.6	1.4	/	/	/
CN(C)[C@@H]1C(=O)C(C(N)=O)=C(O)[C@@]2(O)C(=O)C3=C(O)c4c(O)cccc4[C@@](C)(O)C3C[C@@H]12 (stereo not given in full)	6.0	-1.9	18.0*	10.5	5.1	-25.8	3.5
Clc1ccc(OCC#CCN2CCOCC2)cc1	3.8	1.4	23.9*	-1.7	-0.1	0.5	2.6
CN1C2(C)c3ccccc3C1(c1ccccc1)c1ccccc12	-0.4	1.5	3.8	-1.4	/	/	/
CCOC(=O)[C@]1(C#N)[C@@H]2C=CC(C(N)=O)=CN2[C@@H](C(N)=O)[C@@H]1c1ccc(F)cc1	18.7	-0.3	1.3	-6.1	/	/	/
CCN1C(=O)C(=C2C=C(C)N(Cc3ccco3)C(C)=C2)C(=O)N(CC)C1=S	1.9	1.0	-2.8	3.6	/	/	/
O=C(c1ccc2nc3ccc(Cl)cc3c(=O)n2c1)N1CCC2(CC1)OCCO2	-8.0	0.9	-2.7	-3.3	/	/	/
COC(=O)C1=C(c2ccc(-c3ccccc3)c(F)c2)C[C@@H]2CC[C@H]1N2C(=O)NCCOc1ccc(OC)cc1	-22.4	-6.9	14.9*	6.6	-2.2	7.8	-5.8
CC(=O)c1ccc2c(c1)C1C(Cl)C(Sc3ccccc3[N+](=O)[O-])CC1C(C(=O)O)N2 (stereo not given)	6.3	4.5	14.1*	8.5	5.5	-27.8	19.8*
CCN(CC)c1ccc(N=Cc2c(O)n(-c3ccccc3C)c(=O)[nH]c2=O)cc1	7.4	-5.9	28.2*	3.8	0.6	-2.9	5.0
CC(C)(C)n1nnnc1C(c1cc2ccccc2o1)N1CCC2(CC1)C(=O)NCN2c1ccccc1 (stereo not given)	-2.8	-0.5	3.0	-0.6	/	/	/
O=C(NCCN1CCC2(CC1)C(=O)NCN2c1ccccc1)c1ccccc1C(F)(F)F	6.7	3.8	-2.2	-4.3	/	/	/
COc1ccc2c(c1)c(C(=O)CN1CCC3(CC1)OCCO3)c(C)n2Cc1ccccc1	2.3	2.8	0.0	-3.1	/	/	/
C[C@@H]1CC2(CCCC[N+]2(C)C)C[C@H]1C	-0.2	-0.5	-2.5	-0.2	/	/	/
CCOC(=O)C1=C(N)OC2=C(C(=O)CC(C)(C)C2)C12C(=O)Nc1ccccc12 (stereo not given)	1.7	-2.3	-2.0	1.6	/	/	/
CCOc1cccc(N2C(=O)/C(=C/c3ccco3)C(=O)NC2=S)c1	-4.9	12.4	21.5*	49.5*	9.8*	-49.2	75.7*
CCN(CC)c1ccc(N=Cc2c(O)n(Cc3ccccc3)c(=O)[nH]c2=O)cc1	4.4	2.6	-3.5	-2.5	/	/	/
CCOc1ccccc1-n1c(O)c(C=Nc2ccc(N(CC)CC)cc2)c(=O)[nH]c1=O	4.7	-6.4	13.9*	-1.4	2.2	-10.8	-6.2
CN(C)[C@@H]1C(=O)C(C(N)=O)=C(O)[C@@]2(O)C(=O)C3=C(O)c4c(O)ccc(Cl)c4[C@@](C)(O)[C@H]3C[C@@H]12	-5.4	-5.0	13.7*	2.1	5.7	-28.7	4.6
COc1ccc(OCC#CCN2CCCCCC2)cc1	9.6	1.7	0.2	7.4	/	/	/
SMILES	TDP2 inh	MBD2 DNA inh	LEDGF integ inh	UHRF1 MBD2 ctr	IN multimer act	TRFRET interf	LEDGF integ conf
Cc1ccc(N2Cc3ccccc3-n3nncc3C2)cc1	0.2	-7.4	13.0	-0.5	/	/	/
Cc1cc(/C=C2/C(=O)NC(=O)N(Cc3ccco3)C2=O)c(C)n1-c1ccccc1	-9.7	7.3	53.5*	45.0*	1.0	-3.7	11.0
CCC1([N+](=O)[O-])COP(=O)(NCc2cccnc2)OC1 (stereo not given)	-2.0	-6.5	4.7	-1.4	/	/	/
CC(C)c1ccc(N2C(=O)NC(=O)/C(=C\C=C\c3ccco3)C2=O)cc1	8.4	3.0	22.6*	24.1*	1.5	-5.6	31.4*
CC1=C[C@@H]2c3cccc4[nH]cc(c34)C[C@H]2N(C)C1	17.0	-1.5	1.5	8.3	/	/	/
COC(=O)C1(N(C)c2ccccc2)CCN(Cc2ccccc2)CC1	9.1	-7.0	-2.9	-1.0	/	/	/
CN1C(=O)NC(=O)[C@]2(Cc3ccccc3N3CCN(c4ccccc4)CC32)C1=O (stereo not given in full)	11.1	-0.2	39.8*	-0.3	0.2	-0.9	3.8
CN1C(=O)/C(=C/c2cccn2-c2ccc3ccccc3c2)C(=O)NC1=S	6.7	-1.8	18.2*	-0.4	5.8	-29.4	30.0*
